Test results from ChEMBL document CHEMBL1147067, “Inhibitors of metabolism rescue cell death in Huntington's disease models” (Proc Natl Acad Sci U S A, 2007).
Calls of active or inactive are those of the source. No cut-off for these calls is given here.

Key:
[1] = Toxicity in rat striatal neuronal N548 mutant cells; conditions: read-out: TC50 (the source's name)
[2] = Cell death rescue in rat striatal neuron N548 mutant cells relative to rotenone; type: functional
[3] = Cell death rescue in rat striatal neuron N548 mutant cells; type: functional
Rattus norvegicus [4] = species: Rattus norvegicus; test: Cell death rescue in rat striatal neuronal N548 mutant cells at 10 uM after 2 days by calcein acetoxymethyl ester assay in presence of U0126; type: functional
Rattus norvegicus [5] = species: Rattus norvegicus; test: Suppression of cell death in rat striatal neuronal N548 mutant cells assessed as suppression of caspase 7 activation by Western blotting; type: functional
Procedure, shortened: (§1)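 Serum-deprived N548 mutant cells (0.5% FCS, 39°C) were treated with compound or DMSO. Cleaved active caspase 3 and caspase 7 fragments were detected by Western blotting, with tubulin as loading control.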

Drosophila [6] = test: Decrease in rhabdomere degeneration in Drosophila photoreceptor assessed as number of rhabdomeres per ommatidium at day 9; type: functional, organism-based
Procedure, shortened: (§2)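 Flies of Drosophila HD strain 8534, which express human htt 1–170 with 120Q in the eye, were fed compound mixed into food (renewed every 2 days) or vehicle (0.1% DMSO) at 25°C. Rhabdomeres per ommatidium were counted by the pseudopupil technique at 9 days post-eclosion, blinded, with equal numbers of males and females. 8–10 flies per treatment, 35 ommatidia each; Student's t test.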

Rattus norvegicus [7] = species: Rattus norvegicus; test: Activation of ERK in rat striatal neuronal N548 mutant cells at 50 uM by Western blotting
Procedure, shortened: (§3)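 N548 mutant htt-expressing striatal cells were treated with compound or vehicle (0.1% DMSO) in serum-deprived medium (0.5% FCS, 39°C) or in 10% serum medium. Lysates were Western blotted with phospho-specific antibodies against AKT Ser473, AKT Thr308 and ERK Thr202/Tyr204. Total AKT, total ERK and tubulin served as controls. The concentration series was read at 8 h.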

[8] = molecular target: MAP kinase p38 (Homo sapiens) (UniProt O15264+Q15759+Q16539+P53778); test: Activation of p38 MAPK in rat striatal neuronal N548 mutant cells
Rattus norvegicus [9] = species: Rattus norvegicus; test: Activation of ERK in rat striatal neuronal N548 mutant cells at 10 uM by Western blotting; procedure, shortened: as §3
Rattus norvegicus [10] = species: Rattus norvegicus; test: Activation of AKT in rat striatal neuronal N548 mutant cells after 8 hrs by Western blotting; procedure, shortened: as §3
Rattus norvegicus [11] = species: Rattus norvegicus; test: Suppression of cell death in rat striatal neuronal N548 mutant cells assessed as suppression of caspase 3 activation by Western blotting; type: functional; procedure, shortened: as §1
Rattus norvegicus [12] = species: Rattus norvegicus; test: Activation of ERK in rat striatal neuronal N548 mutant cells after 8 hrs by Western blotting; procedure, shortened: as §3
[13] = Decrease in htt expression in rat striatal neuron N548 mutant cells assessed as visible htt aggregation after 12 hrs by Western blotting; type: functional; parameters: scale not given: the % may be the effect or the level left
Rattus norvegicus [14] = species: Rattus norvegicus; test: Cell death rescue in rat striatal neuronal N548 mutant cells analysed every day for 7 days at 10 uM by trypan blue dye-exclusion assay; type: functional
Procedure, shortened: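 Death was induced in N548 mutant cells by switching to 0.5% FCS medium at 39°C, with compound or DMSO present. Viability was measured daily for 7 days by automated trypan blue (0.4%) dye exclusion, counting at least 200 cells per sample and reporting % trypan blue-negative cells. Two independent experiments were run, each in duplicate.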

Caenorhabditis elegans [15] = test: Cell death rescue of ASH neuronal cells in Caenorhabditis elegans Huntington's disease model; type: functional, organism-based
Procedure, shortened: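 pqe-1;Htn-Q150 C. elegans L1 larvae, which express human htt 1–171 with 150Q in ASH neurons, were kept at 15°C in liquid S medium with E. coli OP50 and compound or DMSO (1.5%). A starvation variant used L1-arrested larvae without food at 25°C. ASH survival was scored as GFP fluorescence in live animals, 100 neurons in more than 50 animals per treatment per time point.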

[16] = molecular target: Glycogen synthase kinase-3 beta (Rattus norvegicus) (UniProt P18266); test: Activation of GSKbeta in rat striatal neuronal N548 mutant cells
Rattus norvegicus [17] = species: Rattus norvegicus; test: Activation of AKT in rat striatal neuronal N548 mutant cells at 10 uM by Western blotting; procedure, shortened: as §3
Rattus norvegicus [18] = species: Rattus norvegicus; test: Activation of AKT in DNA-deficient rat striatal neuronal N548 mutant cells at 10 uM after 6 hrs by Western blotting
Rattus norvegicus [19] = species: Rattus norvegicus; test: Decrease in ATP levels in rat striatal neuronal N548 mutant cells after 8 hrs in serum-deprived medium by luminescence-based assay in presence of glucose; type: functional
Procedure, shortened: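 N548 mutant cells were plated at 10^5 cells per 60-mm dish, treated, and after 8 h in serum-deprived medium were lysed. Total ATP was measured by luciferase luminescence (12 s integration), normalized to cell number, and expressed relative to untreated cells at 0 h (100%). Triplicate, mean ± SD.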

Rattus norvegicus [20] = species: Rattus norvegicus; test: Activation of AKT in rat striatal neuronal N548 mutant cells at 50 uM by Western blotting; procedure, shortened: as §3
Drosophila [21] = test: Toxicity in drosophila Huntington's disease model; type: organism-based; conditions: in vivo
Rattus norvegicus [22] = species: Rattus norvegicus; test: Cell death rescue in rat striatal neuronal N548 mutant cells at 10 uM after 2 days by calcein acetoxymethyl ester assay in presence of LY-294002; type: functional
[23] = molecular target: Tyrosine-protein kinase JAK2 (Rattus norvegicus) (UniProt Q62689); test: Activation of JAK2 in rat striatal neuronal N548 mutant cells
Rattus norvegicus [24] = species: Rattus norvegicus; test: Cell death rescue in DNA-deficient rat striatal neuronal N548 mutant cells at 10 uM; type: functional
Rattus norvegicus [25] = species: Rattus norvegicus; test: Cell death rescue in rat striatal neuronal N548 mutant cells by calcein acetoxymethyl ester assay; type: functional
Procedure, shortened: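 N548 mutant cells in serum-deprived medium (0.5% FCS, 39°C) were treated across a dose range. Viability was read by calcein acetoxymethyl ester fluorescence and expressed as fold increase over DMSO-treated cells. Triplicate wells, mean ± SD.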

Caenorhabditis elegans [26] = test: Toxicity in Caenorhabditis elegans Huntington's disease model; type: organism-based; conditions: for TC50: caenorhabditis elegans, in vivo
Drosophila [27] = test: Cell death rescue of neuronal cells in drosophila Huntington's disease model; type: functional, organism-based; procedure, shortened: as §2
Rattus norvegicus [28] = species: Rattus norvegicus; test: Activation of NF-kappaB in rat striatal neuronal N548 mutant cells
[29] = molecular target: Glycogen synthase kinase-3 alpha (Rattus norvegicus) (UniProt P18265); test: Activation of GSKalpha in rat striatal neuronal N548 mutant cells
Rattus norvegicus [30] = species: Rattus norvegicus; test: Activation of ERK in […] rat striatal neuronal N548 mutant cells at 10 uM after 6 hrs by Western blotting; conditions: 50 uM, in the assay text read “50 uM” for “10 uM”
Procedure, shortened: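 N548 mutant htt-expressing striatal cells were exposed to compound or vehicle (0.1% DMSO) in serum-deprived medium (0.5% FCS, 39°C). Lysates were analysed by Western blotting with a phospho-specific antibody against threonine 202/tyrosine 204 ERK. Total ERK and tubulin served as controls.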

Glycogen synthase kinase-3 beta (Rattus norvegicus), sequence (P18266 whole entry, looked up): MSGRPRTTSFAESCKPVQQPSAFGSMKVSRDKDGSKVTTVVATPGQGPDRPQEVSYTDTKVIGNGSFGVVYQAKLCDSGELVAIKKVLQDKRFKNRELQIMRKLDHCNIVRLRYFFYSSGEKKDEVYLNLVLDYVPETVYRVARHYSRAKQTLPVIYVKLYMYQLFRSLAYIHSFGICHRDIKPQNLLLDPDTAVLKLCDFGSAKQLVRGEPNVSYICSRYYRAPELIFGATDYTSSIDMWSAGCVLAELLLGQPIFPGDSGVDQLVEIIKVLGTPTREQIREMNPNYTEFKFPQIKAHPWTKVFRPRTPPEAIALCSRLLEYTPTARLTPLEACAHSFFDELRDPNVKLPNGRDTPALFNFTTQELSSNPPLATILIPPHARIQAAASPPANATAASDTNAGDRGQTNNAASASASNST
Tyrosine-protein kinase JAK2 (Rattus norvegicus), sequence (Q62689 whole entry): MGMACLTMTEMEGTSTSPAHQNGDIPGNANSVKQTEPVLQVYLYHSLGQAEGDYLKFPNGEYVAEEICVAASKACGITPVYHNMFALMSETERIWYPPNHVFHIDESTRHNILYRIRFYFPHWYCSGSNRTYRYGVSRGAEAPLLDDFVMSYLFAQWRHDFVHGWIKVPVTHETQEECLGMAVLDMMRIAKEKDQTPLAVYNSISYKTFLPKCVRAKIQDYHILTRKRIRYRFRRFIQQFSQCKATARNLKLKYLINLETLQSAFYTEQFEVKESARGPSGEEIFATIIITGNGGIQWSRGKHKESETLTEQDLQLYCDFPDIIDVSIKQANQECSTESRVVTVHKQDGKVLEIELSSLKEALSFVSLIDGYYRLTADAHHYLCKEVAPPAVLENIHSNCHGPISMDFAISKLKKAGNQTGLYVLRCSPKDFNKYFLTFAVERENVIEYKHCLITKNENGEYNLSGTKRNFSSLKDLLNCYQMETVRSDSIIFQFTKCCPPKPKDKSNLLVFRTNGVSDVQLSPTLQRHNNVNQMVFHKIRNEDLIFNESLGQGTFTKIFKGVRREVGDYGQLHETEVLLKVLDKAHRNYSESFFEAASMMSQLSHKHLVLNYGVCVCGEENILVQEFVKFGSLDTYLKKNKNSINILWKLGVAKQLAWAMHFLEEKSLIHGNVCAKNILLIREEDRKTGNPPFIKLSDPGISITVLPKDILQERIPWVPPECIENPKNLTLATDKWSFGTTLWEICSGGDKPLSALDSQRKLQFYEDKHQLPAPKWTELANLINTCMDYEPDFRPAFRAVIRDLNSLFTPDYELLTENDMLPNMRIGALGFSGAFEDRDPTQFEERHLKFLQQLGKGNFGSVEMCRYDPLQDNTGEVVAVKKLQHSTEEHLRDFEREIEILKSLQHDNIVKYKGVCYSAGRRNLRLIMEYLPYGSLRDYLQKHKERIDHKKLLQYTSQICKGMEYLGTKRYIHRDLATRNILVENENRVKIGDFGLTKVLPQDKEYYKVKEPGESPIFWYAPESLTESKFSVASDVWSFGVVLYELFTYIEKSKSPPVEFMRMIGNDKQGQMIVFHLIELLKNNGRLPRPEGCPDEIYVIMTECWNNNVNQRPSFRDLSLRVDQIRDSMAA
Glycogen synthase kinase-3 alpha (Rattus norvegicus), sequence (P18265 whole entry): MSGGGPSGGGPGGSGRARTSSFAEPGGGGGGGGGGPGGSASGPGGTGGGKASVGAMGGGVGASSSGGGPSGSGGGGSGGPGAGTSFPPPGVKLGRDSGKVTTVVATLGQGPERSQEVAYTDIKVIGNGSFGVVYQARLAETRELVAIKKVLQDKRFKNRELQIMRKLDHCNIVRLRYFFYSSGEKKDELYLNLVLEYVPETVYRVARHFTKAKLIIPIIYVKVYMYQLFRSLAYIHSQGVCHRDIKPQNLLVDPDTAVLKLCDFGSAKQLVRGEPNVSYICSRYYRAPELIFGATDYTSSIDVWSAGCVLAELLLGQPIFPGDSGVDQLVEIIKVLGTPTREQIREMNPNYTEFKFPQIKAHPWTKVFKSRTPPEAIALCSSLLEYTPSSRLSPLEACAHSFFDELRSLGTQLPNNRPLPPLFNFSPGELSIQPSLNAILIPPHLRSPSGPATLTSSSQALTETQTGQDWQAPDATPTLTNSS

With `[F-].[Na+]` [SODIUM FLUORIDE] as the compound, how does the CC50 [1] read?
Its CC50 is 10000 µM.

What about the Activity [2] of the same compound?
Its Activity is 0.6.

What about the EC50 [3] of the same compound?
The EC50 was 2000 µM.

With `C=C(C)[C@H]1Cc2c(ccc3c2O[C@@H]2COc4cc(OC)c(OC)cc4[C@@H]2C3=O)O1` [ROTENONE] as the compound, how does the CC50 [1] read?
Its CC50 is 40 µM.

And the Activity (Rattus norvegicus [4])?
The Activity was “inactive”.

And the Activity (Rattus norvegicus [5])?
Its Activity is “Active”.

And the Activity (Drosophila [6])?
Its Activity is “Active”.

And the Activity (Rattus norvegicus [7])?
Its Activity is “Active”.

What about the Activity [8] of the same compound?
Its Activity is “inactive”.

What about the Activity (Rattus norvegicus [9]) of the same compound?
Its Activity is “Active”.

What about the Activity (Rattus norvegicus [10]) of the same compound?
Its Activity is “Dose-dependent effect”.

And the Activity (Rattus norvegicus [11])?
The Activity was “Active”.

And the Activity (Rattus norvegicus [12])?
Its Activity is “Dose-dependent effect”.

And the Activity [13]?
The Activity was under 1%.

What about the Activity (Rattus norvegicus [14]) of the same compound?
The Activity was “Active”.

What about the EC50 (Caenorhabditis elegans [15]) of the same compound?
The EC50 was 2 µM.

And the Activity [16]?
Its Activity is “inactive”.

What about the Activity (Rattus norvegicus [17]) of the same compound?
Its Activity is “Active”.

And the Activity (Rattus norvegicus [18])?
The Activity was “Active”.

And the Activity (Rattus norvegicus [19])?
Its Activity is “inactive”.

And the Activity (Rattus norvegicus [20])?
Its Activity is “Active”.

And the TC50 (Drosophila [21])?
Its TC50 is 50 µM.

What about the Activity (Rattus norvegicus [22]) of the same compound?
Its Activity is “inactive”.

And the Activity [23]?
The Activity was “inactive”.

What about the Activity (Rattus norvegicus [24]) of the same compound?
Its Activity is “Active”.

And the Activity (Rattus norvegicus [25])?
Its Activity is “Active”.

And the EC50 [3]?
The EC50 was 0.5 µM.

And the EC50 (Caenorhabditis elegans [26]; Caenorhabditis elegans)?
Its EC50 is 2 µM.

What about the TC50 (Caenorhabditis elegans [26]) of the same compound?
Its TC50 is 16 µM.

And the EC50 (Drosophila [27])?
The EC50 was 10 µM.

What about the Activity (Rattus norvegicus [28]) of the same compound?
Its Activity is “inactive”.

And the Activity [29]?
The Activity was “inactive”.

Which results are given for `O=[N+]([O-])c1ccc(O)c([N+](=O)[O-])c1` [2,4-DINITROPHENOL]?
CC50 [1]: 16000 µM; Activity [2]: 1; EC50 (Caenorhabditis elegans [15]): 700 µM; TC50 (Drosophila [21]): 10000 µM; EC50 [3]: 200 µM; TC50 (Caenorhabditis elegans [26]): 2000 µM; EC50 (Drosophila [27]): 1250 µM

Which results are given for `CC(C)(C)OC(=O)N[C@@H](CC(=O)O)C(=O)CF`?
Activity (Rattus norvegicus [30]): Active; Activity (Rattus norvegicus [20]): Active
